Among the data in ChEMBL document CHEMBL2413053, “3'-Oxo-, amino-, thio- and sulfone-acetic acid modified thymidines: effect of increased acidity on ribonuclease A inhibition” (Bioorg Med Chem, 2013) are Ki and inhibition values, retold here.

Each structure is given as a SMILES string. The source made the active and inactive calls. The rule behind the calls is not given here.

The Ki is the dissociation constant of the complex between target and ligand, obtained from inhibition or displacement. A lower Ki goes with a stronger hold on the target. For orientation: inhibition means the change of the read-out against control, counted positive when it falls.

The target in one experiment is T1, Ribonuclease pancreatic (Bos taurus, UniProt P61823).
T1 sequence (P61823 whole entry): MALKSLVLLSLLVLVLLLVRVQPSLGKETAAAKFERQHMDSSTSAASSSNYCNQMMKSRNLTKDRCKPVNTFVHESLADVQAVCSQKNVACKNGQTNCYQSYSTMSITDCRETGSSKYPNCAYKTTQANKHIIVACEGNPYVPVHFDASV
The experiment is described as follows: Reversible competitive inhibition of bovine pancreatic RNase A using 2',3'-cCMP as substrate by Lineweaver-Burk plot analysis. The essentials: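 Spectrophotometric RNase A assay in 0.1 M Mes–NaOH, pH 6.0, with 0.1 M NaCl, using 2',3'-cCMP as substrate at varied concentrations. Two fixed inhibitor concentrations were run plus a no-inhibitor set. Ki was derived from initial velocities by Lineweaver–Burk analysis.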

In experiment [1] the target is T2, Ribonuclease pancreatic (Bos taurus) (UniProt P61823).
T2 sequence (whole entry): T1 sequence (P61823 whole entry)
In words: Inhibition of bovine pancreatic RNase A assessed as degradation of tRNA at 0.35 mM incubated for 2 hrs prior to tRNA addition measured after 30 mins by precipitation assay. An outline of the steps: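 RNase A (1.31 μM) preincubated with compound (0.35 mM) 2 h at 37 °C; aliquot then mixed with tRNA (5 mg/mL) in Tris–HCl pH 7.5 with 5 mM EDTA and 0.5 mg/mL HSA, 30 min at 25 °C. Quenched with ice-cold 1.14 M perchloric acid/6 mM uranyl acetate, 30 min on ice, centrifuged; diluted supernatant A260 compared with control.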

Experiment [2] concerns the target T2, Ribonuclease pancreatic (Bos taurus). The experiment is described as follows: Inhibition of bovine pancreatic RNase A assessed as degradation of tRNA at 0.07 to 0.20 mM incubated for 3 hrs prior to tRNA addition measured after 30 mins by agarose gel electrophoresis. An outline of the steps:
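RNase A (1.51 μM stock) preincubated 3 h with compound at 0.07, 0.14 and 0.20 mM in 100 μL. Aliquot then mixed 1:1 with tRNA (5.0 mg/mL, freshly dissolved in RNase-free water) and held 30 min. Sample buffer with glycerol and bromophenol blue was added. Run on 1.1% agarose gel in 0.04 M TAE, pH 8.0. Residual tRNA seen by ethidium bromide staining under UV.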

Experiment [3] shares this target. The conditions noted are these: 0.05 to 0.20 mM.
Experiment [4] shares this target. The experiment is described as follows: Inhibition of bovine pancreatic RNase A assessed as degradation of tRNA at 0.06 to 0.24 mM incubated for 3 hrs prior to tRNA addition measured after 30 mins by agarose gel electrophoresis. The essentials: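 RNase A (1.26 μM stock) preincubated 3 h with compound at 0.06, 0.12, 0.18 and 0.24 mM in 100 μL. Aliquot then mixed with tRNA (5.0 mg/mL, freshly dissolved in RNase-free water) for 30 min. Run on 1.1% agarose gel in 0.04 M TAE, pH 8.0. Residual tRNA visualized by ethidium bromide staining under UV.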

Experiment [5] has the same target. Particulars: 0.05 to 0.24 mM.

`COC(=O)CS[C@H]1C[C@H](n2cc(C)c(=O)[nH]c2=O)O[C@@H]1CO`: the affinity on Ribonuclease pancreatic corresponds to a Ki of 757 µM. In experiment [1], the inhibition turned out to be 3%. The inhibition entry in experiment [2] was “Active”.

For `COC(=O)CS(=O)(=O)C[C@H]1O[C@@H](n2cc(C)c(=O)[nH]c2=O)C[C@@H]1S(=O)(=O)CC(=O)OC`, the affinity on Ribonuclease pancreatic, expressed as Ki, was 267 µM. Moreover, in experiment [1], the inhibition is 15%. In addition, in experiment [2], the inhibition result was “Active”.

For the compound `COC(=O)CS(=O)(=O)C[C@H]1O[C@@H](n2cc(C)c(=O)[nH]c2=O)C[C@H]1S(=O)(=O)CC(=O)OC`, the affinity on Ribonuclease pancreatic, expressed as Ki, was 242 µM. Besides, the inhibition in experiment [1] came to 12%. In addition, the inhibition entry in experiment [2] was “Active”.

Compound `Cc1cn([C@H]2C[C@H](S(=O)(=O)CC(=O)O)[C@@H](CS(=O)(=O)CC(=O)O)O2)c(=O)[nH]c1=O` gave a Ki on Ribonuclease pancreatic of 25 µM. The inhibition entry in experiment [3] is “Active”. Also, the inhibition in experiment [1] came to 35%.

On Ribonuclease pancreatic, `Cc1cn([C@H]2C[C@H](NCC(=O)O)[C@@H](CO)O2)c(=O)[nH]c1=O` returned a Ki of 186 µM. Also, the inhibition in experiment [1] amounted to 19%. In addition, the inhibition entry in experiment [2] is “Active”.

With `Cc1cn([C@H]2C[C@H](S(=O)(=O)CC(=O)O)[C@@H](CO)O2)c(=O)[nH]c1=O`, the inhibition result in experiment [4] is “Active”. The same compound yielded an inhibition constant Ki at Ribonuclease pancreatic of 88 µM. Further, the inhibition in experiment [1] stood at 25%.

Regarding `CCOC(=O)CN[C@H]1C[C@H](n2cc(C)c(=O)[nH]c2=O)O[C@@H]1CO`, on Ribonuclease pancreatic, the inhibition constant (Ki) stood at 504 µM. Further, the inhibition in experiment [1] came to 7%. The inhibition result in experiment [2] is “Active”.

As for `COC(=O)CSC[C@H]1O[C@@H](n2cc(C)c(=O)[nH]c2=O)C[C@H]1SCC(=O)OC`, in experiment [1], the inhibition amounted to 5%. The inhibition result in experiment [2] is “Active”.

Turning to `Cc1cn([C@H]2C[C@@H](S(=O)(=O)CC(=O)O)[C@@H](CS(=O)(=O)CC(=O)O)O2)c(=O)[nH]c1=O`, on Ribonuclease pancreatic, the Ki came out at 39 µM. Besides, the inhibition entry in experiment [5] was “Active”. For the same compound, the inhibition in experiment [1] stood at 33%.

On to `COC(=O)CS(=O)(=O)[C@H]1C[C@H](n2cc(C)c(=O)[nH]c2=O)O[C@@H]1CO`, for which affinity on Ribonuclease pancreatic was put at a Ki of 140 µM. Also, the inhibition in experiment [1] was found to be 18%. Besides, the inhibition entry in experiment [2] was “Active”.

With `Cc1cn([C@H]2C[C@H](OCC(=O)O)[C@@H](CO)O2)c(=O)[nH]c1=O`, affinity on Ribonuclease pancreatic was put at a Ki of 267 µM. Further, in experiment [1], the inhibition stood at 13%. For the same compound, the inhibition entry in experiment [2] was “Active”.

Take `Cc1cn([C@H]2C[C@H](SCC(=O)O)[C@@H](CSCC(=O)O)O2)c(=O)[nH]c1=O`: the inhibition result in experiment [4] was “Active”. Also, the Ki on Ribonuclease pancreatic was 93 µM. Besides, in experiment [1], the inhibition amounted to 18%.

`Cc1cn([C@H]2C[C@H](SCC(=O)O)[C@@H](CO)O2)c(=O)[nH]c1=O` displayed a Ki at Ribonuclease pancreatic of 169 µM. The inhibition in experiment [1] was determined as 17%. Also, the inhibition result in experiment [2] was “Active”.

For `Cc1cn([C@H]2C[C@H](O)[C@@H](CS(=O)(=O)CC(=O)O)O2)c(=O)[nH]c1=O`, in experiment [4], the inhibition result was “Active”. For the same compound, affinity on Ribonuclease pancreatic was put at a Ki of 95 µM. In addition, the inhibition in experiment [1] amounted to 22%.

At Ribonuclease pancreatic, `Cc1cn([C@H]2C[C@@H](SCC(=O)O)[C@@H](CSCC(=O)O)O2)c(=O)[nH]c1=O` showed an inhibition constant (Ki) of 108 µM. For the same compound, in experiment [1], the inhibition worked out at 16%.

Regarding `COC(=O)CS(=O)(=O)C[C@H]1O[C@@H](n2cc(C)c(=O)[nH]c2=O)C[C@@H]1O`, the inhibitory constant (Ki) at Ribonuclease pancreatic was determined as 202 µM. Besides, in experiment [1], the inhibition was found to be 14%. Further, the inhibition entry in experiment [2] was “Active”.
